Data taken from article PMC6426238 (Helvetica chimica acta, 2018).

How the values were obtained:
Caco2-cells = settings: degraded cyanophycin dipeptides; cited from earlier work
Plasmodium berghei = assay: parasitaemia reduction after intravenous tail-vein injection to infected mice; assay type: in vivo; settings: P. berghei-infected mice
Procedure, shortened: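 Single intravenous injection into the tail vein of mice, either uninfected or infected with Plasmodium berghei. Test compound was given in 0.9% NaCl at 0.01 ml/g body weight, with doses in μmol/kg. Oligo-arginine TFA salts were treated with Amberlyst A-26 (OH form) resin to remove TFA. Doses refer to the free peptide unless a TFA salt is stated. Read-outs were acute signs (death and its timing, heart rate, ataxia) and parasitaemia reduction in infected mice.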

HEK293 cells = assay: cell penetration by confocal fluorescence microscopy; assay type: cell-based; settings: FAM-labeled peptides, membrane stain R18
Procedure, shortened: (§1)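 FAM-labelled octa-Adp derivatives (side chains as free carboxylic acids, esters or amides) were purified by preparative HPLC. Unless stated otherwise, TFA counter-ions were removed with OH-form anion-exchange resin before use.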

MCF-7 cells = assay: as above; assay type: cell-based; settings: FAM-labeled peptides, membrane stain R18
Procedure, shortened: as §1

Molecule	absorption by Caco2-cells (Caco2-cells)	cell permeability (CFM) (HEK293 cells)	cell permeability (CFM) (MCF-7 cells)	further results
N=C(N)NCCC[C@H](NC(=O)CC(N)C(=O)O)C(=O)O (stereo partly drawn) [H-Adp-OH, H-βAsp-αArg-OH]	absorbed			
O=CN(O)CCCP(=O)(O)O [Na-fosmidomycin, fosmidomycin]				Parasitaemia reduction (Plasmodium berghei; i.v. dose 1.5·10^4 μmol/kg): No parasitaemia reduction (Parasitaemia reductions < 20% must be considered non-significant in this investigation: ‘no parasitaemia reduction’); Parasitaemia reduction (Plasmodium berghei; i.v. dose 1.5·10^6 μmol/kg): 95% Parasitaemia reduction; Parasitaemia reduction (Plasmodium berghei; i.v. dose 5·10^3 μmol/kg): No parasitaemia reduction (Parasitaemia reductions < 20% must be considered non-significant in this investigation: ‘no parasitaemia reduction’); Parasitaemia reduction (Plasmodium berghei; i.v. dose 5·10^5 μmol/kg): 72% Parasitaemia reduction
NCCCC[C@H](NC(=O)C[C@H](N)C(=O)O)C(=O)O [β-Asp-Lys]	absorbed			
FAM-(Adp(NMe2))8-NH2 [Compound 9]		mediocre to high cell permeability	mediocre to high cell permeability	
FAM-(Adp(OMe))8-NH2 [Compound 8]		mediocre to high cell permeability	mediocre to high cell permeability	
FAM-Adp8-NH2 [Compound 7]		does not enter the cells at all	does not enter the cells at all	
